Test results published in ChEMBL document CHEMBL4052614, “Novel 3',5'-diprenylated chalcones inhibited the proliferation of cancer cells in vitro by inducing cell apoptosis and arresting cell cycle phase” (Eur J Med Chem, 2017).
The source made the active and inactive calls. No cut-off for these calls is given here.

Key:
K562 [1] = test: Growth inhibition of human K562 cells at 5 umol/L after 48 hrs by MTT assay relative to control; assay type: functional; settings: K562, 48 h, read-out: GI
Procedure, shortened: (§1)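 Cells kept in DMEM/10% FBS at 37 °C, 5% CO2, seeded at 4×10^3–8×10^3 cells/well, 24 h attachment, then 48 h with compound at 5 µmol/L. MTT (5 mg/mL solution) added for 4 h at 37 °C, formazan taken up in DMSO, A490 read. Percent inhibition as mean ± SD of three independent experiments. Doxorubicin as positive control.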

HEL [2] = test: Induction of apoptosis in HEL cells assessed as necrotic cells at 5 umol/L after 48 hrs by annexin V-FITC/propidium iodide staining based flow cytometry (reference value: 0.3 to 1%); assay type: functional, Homo sapiens
MDA-MB-231 [3] = test: Induction of apoptosis in human MDA-MB-231 cells assessed as effect on cell adherence at 5 umol/L after 48 hrs by inverted microscopic method; assay type: functional, cell-based
Procedure, shortened: (§2)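 Cells cultured in DMEM/10% FBS at 37 °C, 5% CO2. Exposed 48 h to 5 µmol/L compound alongside DMSO controls. Morphology (cell number, rounding, spacing, apoptotic bodies, spindle shape) observed under an inverted microscope with CCD camera.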

K562 [4] = test: Induction of morphological changes in human K562 cells assessed as increase in intracellular space at 5 umol/L after 48 hrs by inverted microscopic method; assay type: functional, cell-based; procedure, shortened: as §2
K562 [5] = test: Induction of apoptosis in human K562 cells assessed as late apoptotic cells at 5 umol/L after 48 hrs by annexin V-FITC/propidium iodide staining based flow cytometry (reference value: 2.3%); assay type: functional
PC-3 [6] = test: Induction of morphological changes in human PC3 cells assessed as increase in formation of apoptotic bodies at 5 umol/L after 48 hrs by inverted microscopic method; assay type: functional, cell-based
Procedure, shortened: (§3)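 PC3 cells were kept in DMEM with 10% FBS, penicillin and streptomycin at 37 °C under 5% CO2, and were passaged at least 3 times after thawing. Cells were seeded at 4 × 10^3 to 8 × 10^3 cells/well and left to adhere for 24 h. They were then exposed to 5 µmol/L compound for 48 h. Morphology was viewed by inverted microscope against DMSO-treated controls.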

HEL [7] = test: Cell cycle arrest in HEL cells assessed as decrease in S phase accumulation at 5 umol/L after 48 hrs by propidium iodide staining based flow cytometry; assay type: functional; settings: Homo sapiens
Procedure, shortened: (§4)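 Cells grown in DMEM with 10% FBS and penicillin/streptomycin at 37 °C, 5% CO2, and passaged at least 3 times after thawing. Treated 48 h at 5 µmol/L, DMSO-treated controls. Harvested by trypsin, PBS-washed, fixed in ice-cold ethanol, blocked 1 h at 4 °C in 5% BSA/PBS, RNase 1 µg/mL 30 min at 37 °C, PI 20 µg/mL final. Phase percentages read from PI histograms. Mean ± SD, three independent experiments.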

HEL [8] = test: Cytotoxicity against HEL cells after 48 hrs by MTT assay; assay type: functional, cell-based; settings: Homo sapiens
Procedure, shortened: (§5)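 Cells kept in DMEM/10% FBS at 37 °C, 5% CO2, seeded at 4×10^3–8×10^3 cells/well and left 24 h to adhere. Exposed 48 h to a range of concentrations. MTT (5 mg/mL solution) added for 4 h at 37 °C, formazan dissolved in DMSO, absorbance read at 490 nm. IC50 derived from concentration–inhibition relation. Doxorubicin as positive control.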

MDA-MB-231 [9] = test: Induction of morphological changes in human MDA-MB-231 cells assessed as reduction in number of apoptotic bodies at 5 umol/L after 48 hrs by inverted microscopic method
HEL [10] = test: Growth inhibition of HEL cells at 5 umol/L after 48 hrs by MTT assay relative to control; assay type: functional; settings: Homo sapiens, read-out: GI; procedure, shortened: as §1
HEL [11] = test: Potency index, ratio of compound effect to (E)-2-Hydroxy-4,4-dimethoxy-3,5-diprenylchalcone effect for growth inhibition of HEL cells; assay type: functional, Homo sapiens
PC-3 [12] = test: Induction of apoptosis in human PC3 cells assessed as viable cells at 5 umol/L after 48 hrs by annexin V-FITC/propidium iodide staining based flow cytometry (reference value: 86.7%); assay type: functional; settings: PC-3, 48 h, read-out: Activity
MDA-MB-231 [13] = test: Cell cycle arrest in human MDA-MB-231 cells assessed as decrease in S phase accumulation at 5 umol/L after 48 hrs by propidium iodide staining based flow cytometric method; assay type: functional; procedure, shortened: as §4
MDA-MB-231 [14] = test: Potency index, ratio of compound effect to (E)-2-Hydroxy-4,4-dimethoxy-3,5-diprenylchalcone effect for growth inhibition of human MDA-MB-231 cells; assay type: functional
PC-3 [15] = test: Induction of morphological changes in human PC3 cells assessed as increase in intracellular space at 5 umol/L after 48 hrs by inverted microscopic method; assay type: functional, cell-based; procedure, shortened: as §3
HEL [16] = test: Induction of apoptosis in HEL cells assessed as late apoptotic cells at 5 umol/L after 48 hrs by annexin V-FITC/propidium iodide staining based flow cytometry (reference value: 1.6 to 3.3%); assay type: functional, Homo sapiens
K562 [17] = test: Induction of morphological changes in human K562 cells assessed as increase in formation of apoptotic bodies at 5 umol/L after 48 hrs by inverted microscopic method; assay type: functional, cell-based; procedure, shortened: as §2
K562 [18] = test: Cell cycle arrest in human K562 cells assessed as decrease in G2 phase accumulation at 5 umol/L after 48 hrs by propidium iodide staining based flow cytometry; assay type: functional; procedure, shortened: as §4
K562 [19] = test: Induction of apoptosis in human K562 cells assessed as early apoptotic cells at 5 umol/L after 48 hrs by annexin V-FITC/propidium iodide staining based flow cytometry (reference value: 4%); assay type: functional
MDA-MB-231 [20] = test: Cytotoxicity against human MDA-MB-231 cells after 48 hrs by MTT assay; assay type: functional, cell-based; procedure, shortened: as §5
MDA-MB-231 [21] = test: Cell cycle arrest in human MDA-MB-231 cells assessed as increase in G2 phase accumulation at 5 umol/L after 48 hrs by propidium iodide staining based flow cytometry; assay type: functional; procedure, shortened: as §4
PC-3 [22] = test: Induction of apoptosis in human PC3 cells assessed as effect on cell adherence at 5 umol/L after 48 hrs by inverted microscopic method; assay type: functional, cell-based; procedure, shortened: as §2
K562 [23] = test: Potency index, ratio of compound effect to (E)-2-Hydroxy-4,4-dimethoxy-3,5-diprenylchalcone effect for growth inhibition of human K562 cells; assay type: functional
PC-3 [24] = test: Cell cycle arrest in human PC3 cells assessed as decrease in G2 phase accumulation at 5 umol/L after 48 hrs by propidium iodide staining based flow cytometric method; assay type: functional; procedure, shortened: as §4

## COc1c(CC=C(C)C)cc(C(=O)/C=C/c2cccnc2)c(O)c1CC=C(C)C
K562 [1]
  inhibition of growth at 5 µM: 86.2%
HEL [2]
  Activity: 4.9%
MDA-MB-231 [3]
  Activity: Active
K562 [4]
  Activity: Active
K562 [5]
  Activity: 14.6%
PC-3 [6]
  Activity: Active
HEL [7]
  Activity: Active
HEL [8]
  Activity: Dose-dependent effect
  IC50: 1.85 µM
MDA-MB-231 [9]
  Activity: Active
HEL [10]
  inhibition of growth at 5 µM: 91.7%
HEL [11]
  Ratio: 3 - 4
PC-3 [12]
  viability at 5 µM: 44.9%
MDA-MB-231 [13]
  Activity: Active
MDA-MB-231 [14]
  Ratio: 3 - 4
PC-3 [15]
  Activity: Active
HEL [16]
  Activity: 7.1%
K562 [17]
  Activity: Active
K562 [18]
  Activity: Active
K562 [19]
  Activity: 10.1%
MDA-MB-231 [20]
  Activity: Dose-dependent effect
MDA-MB-231 [20]; MDA-MB-231, 48 h
  IC50: 3.14 µM
MDA-MB-231 [21]
  Activity: Active
PC-3 [22]
  Activity: Active
K562 [23]
  Ratio: 3 - 4
PC-3 [24]
  Activity: Active
